Screens: PubChem BioAssay, several laboratories
hK5 inh: inhibitors of human kallikrein 5 | 210,000 tested, 0.59% active | inhibition, % at 5 µM | recombinant hK5, fluorogenic AMC substrate cleavage;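 active = inhibition of 40% or more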;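 note: 0% = enzyme controls without compound and 100% = no-enzyme blanks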
FXIa inh: blocks human coagulation factor XIa protease activity. P03951. purified FXIa, Boc-Glu-Ala-Arg-AMC fluorogenic substrate. inhibition, % at 5 µM. 220,000 tested, 0.14% active. AID 798;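 active = inhibition of at least 40%; inactive = inhibition below 40%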;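 note: fluorescence of freed AMC excited at 355 nm; 0% = enzyme without compound and 100% = no enzyme blank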
FXIIa inh: blocks human coagulation factor XIIa protease activity. purified FXIIa, Boc-QGR-AMC fluorogenic substrate, 2 h. inhibition, % at 5 µM. 220,000 tested, 0.3% active; in the data active = inhibition above about 40%;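 note: 0% = enzyme with no compound and 100% = blank without enzyme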
thrombin 1536: thrombin (human) inhibition. P00734. alpha-thrombin, Boc-VPR-AMC fluorogenic substrate cleavage. inhibition, % at 5 µM. 220,000 tested, 0.26% active. AID 1046;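 active = inhibition at or above 40%; inactive = inhibition below 40%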;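 note: 0% = enzyme with no compound and 100% = wells without enzyme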
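Material: human alpha-thrombin protein; Also added: Boc-VPR-AMC substrate, 15 µM final; Timing: enzyme reaction carried out at room temperature; Signal: fluorescence, ex 355 nm, em 460 nm; Measure: % inhibition of thrombin; Controls: enzyme without compound as high, wells lacking enzyme as low.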
Furin inhibitor: human furin inhibition; P09958; purified furin, fluorogenic substrate cleavage; inhibition, % at 20 µM or 30 µM; 220,000 tested, 0.061% active; AID 463115; in the data active = inhibition above about 25%
Target sequence (P09958 108-714 limits assumed): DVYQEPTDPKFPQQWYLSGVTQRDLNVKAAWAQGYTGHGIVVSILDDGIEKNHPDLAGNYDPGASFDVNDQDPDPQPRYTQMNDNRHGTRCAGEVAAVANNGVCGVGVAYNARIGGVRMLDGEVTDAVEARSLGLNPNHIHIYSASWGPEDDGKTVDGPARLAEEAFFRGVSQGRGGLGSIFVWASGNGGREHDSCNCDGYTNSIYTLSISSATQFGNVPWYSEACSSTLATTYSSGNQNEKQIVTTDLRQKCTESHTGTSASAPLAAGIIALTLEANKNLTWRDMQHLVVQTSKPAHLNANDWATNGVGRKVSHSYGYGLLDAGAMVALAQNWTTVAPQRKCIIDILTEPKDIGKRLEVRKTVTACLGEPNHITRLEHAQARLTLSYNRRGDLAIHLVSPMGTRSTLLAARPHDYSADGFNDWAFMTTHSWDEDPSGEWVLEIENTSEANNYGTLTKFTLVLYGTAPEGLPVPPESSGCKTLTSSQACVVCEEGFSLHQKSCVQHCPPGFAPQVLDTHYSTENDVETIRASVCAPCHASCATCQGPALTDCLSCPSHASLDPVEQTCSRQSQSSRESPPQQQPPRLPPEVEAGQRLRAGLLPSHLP
* marks the source's active call; other numbers are inactive results; / = no result given; ! = not active in a repeat. Shown are actives, neighbours in structure and some others; about 1.1% of the full set was active somewhere.

SMILES	hK5 inh	FXIa inh	FXIIa inh	thrombin 1536	Furin inhibitor
C=CCOc1ccc(/C(O)=C2\C(=O)C(=O)N(CCCOC)C2c2ccc(O)c(OC)c2)cc1 (stereo unspecified)	-1.2	5.0	1.3	-4.9	-18.6
CCOC(=O)CCNC(=O)N1CCCC(CNS(=O)(=O)c2cccs2)C1 (stereo unspecified)	17.6	36.1	35.1	41.0*	-10.4
Cc1ccc(S(=O)(=O)N(Cc2ccccc2)c2ccccc2C(=O)NCc2ccco2)cc1	-3.2	-6.8	46.8*	-2.0	-13.6
COCCCNC(=O)/C(=C\c1cccn1C)NC(=O)c1cccs1	16.1	15.4	15.0	49.9*	23.7
CC(C)N(Cc1ccccc1)C(=S)Nc1ccccc1F	-3.0	-5.0	-1.6	-4.6	-4.1
O=C(c1ccc(-c2ccc([N+](=O)[O-])cc2)o1)N1CCCCC1	18.6	22.0	24.9	60.6*	16.4
O=C(c1ccc(-c2ccc(Cl)cc2)o1)N1CCN(c2ccc([N+](=O)[O-])cc2Cl)CC1	-17.1	-6.4	-0.4	-11.2	-18.2
CCC(c1nnnn1Cc1cccs1)N1CCN(C2CCCC2)CC1 (stereo unspecified)	47.3*	9.1	11.7	0.3	-3.6
COc1ccc(N2CCCn3c2nc2c3c(=O)n(Cc3ccc(C)cc3)c(=O)n2C)c(OC)c1	21.1	10.7	53.7*	17.8	-8.2
CCn1c(SCC(=O)NCc2cccs2)nnc1-c1cccs1	8.0	-1.8	-5.9	-5.2	1.3
CCOC(=O)CNC(=O)Cn1cnc2c(nnn2-c2ccc(F)cc2)c1=O	44.9*	12.5	31.7	22.2	-21.9
O=C(Cc1ccccc1)NC(NC(=S)Nc1cc(Cl)ccc1Cl)C(Cl)(Cl)Cl (stereo unspecified)	17.6	19.9	103.2*	15.8	-23.0
O=S(=O)(N1CCCCC1)N1CCN(c2ccccc2F)CC1	5.7	14.7	47.7*	1.0	-22.1
CN(C)S(=O)(=O)Oc1ccsc1C(=O)Nc1ccc(Br)cc1	-7.9	-3.1	5.9	-8.3	-20.9
Cc1cc(C(=O)Nc2ccc3c(c2)CCC3)c2ccccc2n1	-4.3	-1.2	3.8	-4.7	-21.2
CC(C)=CCC/C(C)=C/CC/C(C)=N/O	29.5	15.1	40.2*	23.7	-16.1
NC(=O)c1ccccc1N/C=C/C(=O)c1cccs1	-4.1	5.9	12.7	4.6	-22.4
O=C(CCc1ccccc1)Nc1ncc2c(n1)CCCC2=O	3.5	7.4	20.3	1.5	-5.6
CC(C)=CCC/C(C)=C/C(N)=O	-6.8	3.8	6.1	-8.1	-30.1
O=c1[nH]nc(Cc2ccc(Cl)cc2)c2ccccc12	53.9*	-0.2	4.7	21.3	-5.3
CCN(C(=O)Cc1cccs1)c1nnc(-c2cccnc2)s1	43.8*	-5.1	6.3	14.1	-23.1
CCOc1ccc(-c2cc(N)n(S(=O)(=O)c3ccc(OC)c(OC)c3)n2)cc1	1.6	5.6	5.1	1.4	-11.3
Cc1ccccc1C(=O)NC1CCSC1=O (stereo unspecified)	16.8	50.1*	23.2	11.2	-10.0
COc1ccc(-n2c(O)c(C=Nc3ccccc3)c3ccccc3c2=O)cc1OC	-0.7	0.5	7.6	-5.0	-17.7
CCCN1C=CC(=CC=C(C#N)C#N)C=C1	67.0*	19.6	22.1	3.6	-6.5
SMILES	hK5 inh	FXIa inh	FXIIa inh	thrombin 1536	Furin inhibitor
CCOC(=O)c1[nH]c(C)c(CN(C(C)=O)c2ccc(OCC)cc2)c1C	22.9	8.7	11.0	9.2	7.3
Cc1cccc(OCc2n[nH]c(=S)n2Cc2ccccc2)c1	1.8	0.4	7.4	0.2	-23.8
O=C(Nc1ccc(N2CCCCC2)c(Cl)c1)c1ccc(N2CCOCC2)c([N+](=O)[O-])c1	45.5*	4.1	8.5	3.7	-15.9
O=C(CN1C(=O)c2cccc3cccc1c23)Nc1ccc2c(c1)OCO2	-11.2	-11.1	-2.4	-0.1	-21.6
O=C(Nc1cccc(C(F)(F)F)c1)N1CCN(C(=O)Nc2cccc(C(F)(F)F)c2)CC1	54.7*	15.2	26.7	20.8	-9.1
COc1ccc(-c2[nH]nc3c2C(c2ccsc2)C(C#N)=C(N)O3)cc1 (stereo unspecified)	81.5*	-3.0	-0.5	4.1	-13.1
Cc1ccc(NC(=O)N2CCCCC2)cc1[N+](=O)[O-]	0.8	-3.6	9.3	-0.1	-19.9
Cn1c(N/N=C/c2cccs2)cc(=O)n(C)c1=O	-9.9	-0.4	-3.6	65.3*	4.2
Cc1sc2nc(CSc3ccc([N+](=O)[O-])c(C(F)(F)F)c3)[nH]c(=O)c2c1C	-10.2	11.1	20.8	1.0	-13.7
Cc1cccc2c1N(C)C(=O)C2=O	-3.4	0.8	6.7	-13.7	-12.4
CCCCCOC(=O)Nc1nnc(CCCCC)s1	-21.3	3.7	46.8*	-7.8	-5.0
CCOCCCNC(=O)c1cccs1	42.5*	12.7	21.8	21.5	-11.0
Cc1cc(C)c2ccc(=O)n(CC(=O)N/N=C/c3ccccc3Cl)c2n1	-1.5	0.8	8.6	0.2	-11.1
CC(=O)n1nc(-c2cccnc2)nc1NCc1cccs1	1.7	1.5	8.2	/	-9.2
COc1cccc(CC2(CO)CCCN(CC3=Cc4cc(Cl)ccc4OC3)C2)c1 (stereo unspecified)	-2.7	-3.1	2.5	-8.2	-30.8
Cn1c(SCC(=O)NC2CCCC2)nnc1-c1ccc(S(=O)(=O)N2CCOCC2)cc1	-13.9	-12.0	-3.4	44.9*	-20.4
Cc1cc(C)c2c(CN3CCN(Cc4ccc5c(c4)OCO5)CC3)cc(=O)oc2c1C	4.3	-2.6	-9.4	0.7	-15.7
CC1=NN(C(=O)COc2ccc(C)c(C)c2)C(O)(c2ccccc2)C1 (stereo unspecified)	-32.5	-10.4	-4.6	-7.8	-14.9
CN1CCN(C(=O)c2ccc3c(=O)n4c(nc3c2)CCCCC4)CC1	42.3*	2.4	8.0	13.4	-14.2
Cc1cc(C)c(C)c(S(=O)(=O)ON2C(=O)c3ccccc3C2=O)c1C	11.8	72.3*	52.7*	18.1	-27.1
O=C(Cn1ncc2c1-c1ccccc1OC2)Nc1ccc(Cl)cn1	52.1*	4.2	27.0	-2.2	-19.1
O=C(CCC(=O)Nc1ccccc1)NNC(=O)COc1ccccc1	-18.9	19.3	19.8	-10.2	-22.6
O=C(c1ccc2c(=O)n3c(nc2c1)CCCCC3)N1CCN(Cc2ccccc2)CC1	-13.9	-6.8	-3.8	-8.0	-16.0
C=CCOC(=O)c1c(C)nc2cc3c(cc2c1C)OCO3	44.4*	2.5	7.9	15.6	-19.7
CCn1c(SCC(=O)Nc2cc(C)on2)nnc1-c1ccccc1	-16.3	-4.9	3.4	-5.3	-11.2
NS(=O)(=O)c1ccc(CCNC(=O)C(=O)C2C(=O)Nc3ccccc32)cc1 (stereo unspecified)	-3.7	5.8	6.0	-3.4	-16.8
CS(=O)(=O)N1CCN(c2ccccc2F)CC1	-17.8	2.8	9.9	-2.1	-25.5
Cc1ccc2c(c1)[nH]c1c(=O)n(CCC3=CCCCC3)cnc12	19.2	-3.0	4.9	64.4*	-5.5
O=C(CCCn1c(=S)[nH]c2cc3c(cc2c1=O)OCO3)N1CCN(c2ccccc2)CC1	129.6*	14.8	20.5	25.7	-14.0
Cc1ccc(CN2CCN(/N=C/c3sccc3C)CC2)c(C)c1	-5.4	-2.5	12.0	-1.8	-2.1
